# Assay results collected from several papers.
# Protocols differ between the studies behind these lines.
Structure (SMILES),organism,test,system,conditions,endpoint,value
OC(Cn1cncn1)(Cn1cncn1)c1ccc(F)cc1F,Cryptococcus neoformans,"microbial growth, broth dilution",H99,48 h,MIC,8 µg/mL
C/C(=N/NC(=O)c1cn(-c2ccccc2)nc1-c1ccc(Cl)cc1)c1c(O)cc(C)oc1=O,Bacillus subtilis,microbial growth,,,MIC,70 µg/mL
C[C@@H]1[C@H](O)[C@@H](C)/C=C/C=C/C=C/C=C/C=C/C=C/C=C/[C@H](O[C@@H]2O[C@H](C)[C@@H](O)[C@H](N)[C@@H]2O)C[C@@H]2O[C@](O)(C[C@@H](O)C[C@@H](O)[C@H](O)CC[C@@H](O)C[C@@H](O)CC(=O)O[C@H]1C)C[C@H](O)[C@H]2C(=O)O,Cryptococcus neoformans,"microbial growth, broth dilution",,72 h,MIC,0.25 µg/mL
C=CC(=O)ON=C1C=CC(=C(C#N)c2ccccc2)C=C1,Nakaseomyces glabratus,"microbial growth, broth dilution",ATCC15126,48 h,MIC,16 µg/mL
O=C(Nc1ccc(Br)cc1)c1ccc(COC(Cn2ccnc2)c2ccc(Cl)cc2Cl)cc1 (stereo not shown),Nakaseomyces glabratus,"microbial growth, broth dilution",,,MIC80,0.125 µg/mL
C#CCOC(=O)ON=C1C=CC(=C(C#N)c2ccccc2)C=C1,Nakaseomyces glabratus,"microbial killing, broth dilution",ATCC15126,48 h,MFC,16 µg/mL
O=C(Nc1ccc2cccnc2c1)c1ccc(COC(Cn2ccnc2)c2ccc(Cl)cc2Cl)cc1 (stereo not shown),Nakaseomyces glabratus,"microbial growth, broth dilution",,,MIC80,8 µg/mL
CNC(C)C1CCC(N)C(OC2C(N)CC(N)C(OC3OCC(C)(O)C(NC)C3O)C2O)O1 (stereo not shown),Bacillus subtilis,"microbial growth, broth dilution",,,MIC,1 µg/mL
C/C(=N/NC(=O)c1cn(-c2ccccc2)nc1-c1ccc(Br)cc1)c1c(O)cc(C)oc1=O,Bacillus subtilis,microbial growth,,,MIC,70 µg/mL
C#CCON=C1C=CC(=C(C#N)c2ccccc2)C=C1,Nakaseomyces glabratus,"microbial growth, broth dilution",ATCC15126,48 h,MIC,16 µg/mL
O=C(Nc1ccc(F)cc1F)c1ccc(COC(Cn2ccnc2)c2ccc(Cl)cc2Cl)cc1 (stereo not shown),Nakaseomyces glabratus,"microbial growth, broth dilution",,,MIC80,0.03 µg/mL
CCOC(=O)/C=C1/SC(N/N=C/c2c(-c3ccc(OC)cc3)nc3ncccn23)=NC1=O,Bacillus subtilis,"microbial growth, well diffusion",ATCC6051,100 µg/mL,inhibition zone,11 mm
O=C(Nc1cccc(F)c1)c1ccc(COC(Cn2ccnc2)c2ccc(Cl)cc2Cl)cc1 (stereo not shown),Nakaseomyces glabratus,"microbial growth, broth dilution",,,MIC80,0.125 µg/mL
CC(=O)ON=C1C=CC(=C(C#N)c2ccccc2)C=C1,Nakaseomyces glabratus,"microbial growth, broth dilution",ATCC15126,48 h,MIC,16 µg/mL
Cc1ccc(NC(=O)c2ccc(COC(Cn3ccnc3)c3ccc(Cl)cc3Cl)cc2)cc1 (stereo not shown),Nakaseomyces glabratus,"microbial growth, broth dilution",,,MIC80,0.06 µg/mL
C/C(=N/NC(=O)c1cn(-c2ccccc2)nc1-c1ccc(C)cc1)c1c(O)cc(C)oc1=O,Bacillus subtilis,microbial growth,,,MIC,50 µg/mL
